Test results reported in paper PMC5958747 (Endocrine Connections, 2018).
Marks after values point to notes of the source that are not given here.

Assays:
[1] = test system: MNU-induced mammary tumours; assay: N-methyl-N-nitrosourea; format: in vivo, female Sprague-Dawley rats; settings: for increase of mammary tumour number in tumour-bearing rats compared with controls: end of study, significant for glargine only; for number of tumours per rat (tumour multiplicity, all rats): including rats bearing no tumour, 15 U/kg/day s.c. 5 days a week, at 6 weeks of treatment, high-fat diet, MNU, mean ± S.E.M., n = 30 per group
[2] = format: in vivo, female Sprague-Dawley rats; settings: for Final body weight: after 6 weeks of 15 U/kg s.c. 5 days per week; for Final body weight / Food intake / Body weight increase: mean ± S.E.M., n = 30; for Food intake: average over the treatment period; for Body weight increase: over 6 weeks of treatment; for blood glucose levels before the injection vs control or detemir groups: over the treatment period, n = 30 per group
Method in brief: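 Female Sprague-Dawley rats on a high-fat diet (40% of calories) from 4 weeks of age were given MNU 485 μmol/kg s.c. 1 week later. Light cycle was shifted to 13:00–01:00 h. At 9 weeks, rats were randomised (n = 30/group) to saline or insulin s.c. at 11:00–12:00 h, 5 days/week, ramped 5→10→15 U/kg. Tail-nick glucometer glucose was taken before and 4 h post-injection three times weekly. Data are mean ± s.e.m., analysed by ANOVA and Waller–Duncan test.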

[3] = test system: Akt (phospho-Ser473-Akt / total Akt); assay: Western blot of phosphorylated and total Akt in mammary tumours; format: in vivo, female Sprague-Dawley rats; settings: mammary tumours 4 h after last s.c. injection, 15 U/kg
Method in brief: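 High-fat-fed, MNU-treated female Sprague-Dawley rats received saline or insulin s.c. 5 days/week for 6 weeks. Palpable mammary tumours were collected under ketamine/xylazine/acepromazine anaesthesia 4 h after the last injection, halved, and one half was snap-frozen in liquid nitrogen for Western blotting of phosphorylated and total Akt.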

[4] = format: in vivo, female Sprague-Dawley rats; settings: 15 U/kg s.c.; for steady plasma concentrations (unit/L) up to: high-fat-fed rats, n = 6, unmetabolised glargine
[5] = ref not given, cited from earlier work

Substance	increase of mammary tumour number in tumour-bearing rats compared with controls [1]	Final body weight [2] [g]	Food intake [2] [g/day]	Body weight increase [2]	blood glucose levels before the injection vs control or detemir groups [2]	number of tumours per rat (tumour multiplicity, all rats) [1]	ratio of phosphorylated (active) Akt to total Akt vs control group [3]	steady plasma concentrations (unit/L) up to [4]	peak of glucose-lowering action ([4]; insulin-resistant rats, partial recovery of plasma glucose at 9 h) [h]	sustained action after subcutaneous injection in humans ([5]; humans)	sustained action after subcutaneous injection ([5]; species not given, general statement)
NPH: NPH (unmodified human insulin), purchased from Eli Lilly, Canada	approximately doubled	346 ± 7	21.1 ± 1.4	98.7 ± 4.5^a g	slightly higher	–	–	–	–	–	–
detemir	approximately doubled	338 ± 6	19.7 ± 0.8	80.7 ± 3.9 g	–	1.4 ± 0.4	higher	up to 9 h	–	–	–
glargine	2 fold	343 ± 5	21.1 ± 1.2	93.8 ± 4.4 g	slightly higher	1.5 ± 0.4	higher	up to 9 h	1.5 to 4	over 20 h	up to 24 h
